From ChEMBL document CHEMBL1212918, “Computer-aided optimization of phosphinic inhibitors of bacterial ureases” (J Med Chem, 2010)

Legend:
[1] = Inhibition of Proteus vulgaris CCM 1956 urease by berthelot colorimetric assay
Outline: (§1)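 Urease partially purified from the cells of each strain, which were grown aerobically at 37 °C in yeast extract/urea/1 mM NiCl2 medium at pH 9.0. Purification used anion exchange followed by phenyl-Sepharose. Enzyme incubated at 30 °C in 3 mM phosphate pH 7.0 with increasing inhibitor concentrations and urea 10–100 mM. Activity read by modified Berthelot colorimetry. IC50 and Ki were derived by equation fitting.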

[2] = Inhibition of Bacillus pasteurii CCM 2056 urease by berthelot colorimetric assay; design: species or system Sporosarcina pasteurii; outline: as §1
[3] = Inhibition of Klebsiella aerogenes urease

Compound | IC50 [1] | Ki [1] | IC50 [2] | Ki [2] | Ki [3]
O=C(NCP(=O)(O)CO)OCc1ccccc1 | 377 µM | 41.9 µM | 889 µM | 376 µM | 
O=C(NCP(O)(=S)CO)OCc1ccccc1 (stereo not drawn) | 976 µM | 143 µM | 1420 µM | 428 µM | 
NCC(=O)NCP(=O)(O)CO | 14.9 µM | 7.3 µM | 85 µM | 30.5 µM | 
CNCC(=O)NCP(=O)(O)CO | 20.6 µM | 16.2 µM | 25.4 µM | 10.6 µM | 
CN(C)CC(=O)NCP(=O)(O)CO | 0.86 µM | 0.43 µM | 2.15 µM | 1.15 µM | 
O=C(CNC(=O)OCc1ccccc1)NCP(=O)(O)CO | 3.6 µM | 1.96 µM | 5 µM | 1.35 µM | 
CP(=O)(O)CNC(=O)CN |  | 30 µM |  |  | 
CN(C)CP(=O)(O)CO [(DIMETHYLAMINO)METHYL(HYDROXYMETHYL)PHOSPHINIC ACID] | 17.2 µM | 3.1 µM | 67.6 µM | 5 µM | 
CC(=O)NO [ACETOHYDROXAMIC ACID] |  |  |  |  | 2.6 µM
NCP(=O)(O)CO [AMINOMETHYL(HYDROXYMETHYL)PHOSPHINIC ACID] | 47.7 µM | 27.5 µM | 423 µM | 95 µM | 
O=C(NCP(=O)(O)CO)c1ccccc1 [BENZOYLAMINOMETHYL(HYDROXYMETHYL)PHOSPHINIC ACID] | 28 µM | 9.2 µM | 69 µM | 31.9 µM | 
CNCP(=O)(O)CO [HYDROXYMETHYL((METHYLAMINO)METHYL)PHOSPHINIC ACID] | 0.96 µM | 0.36 µM | 1.59 µM | 0.43 µM | 
CNCP(C)(=O)O [METHYL((METHYLAMINO)METHYL)PHOSPHINIC ACID] |  | 27 µM |  |  | 
